Measurements published in ChEMBL document CHEMBL1123220, “Structure-activity studies of 16-methoxy-16-methyl prostaglandins” (1986).

Experiments:
[1] = test system: Rattus norvegicus; assay: Compound was evaluated for antisecretion activity using stomach perfusion test in the anesthetized rat (iv administration) in experiment 1; assay type: functional; details: read-out: ID50 (the source's name)
Summary of the method: (§1)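 Stomach perfusion in anesthetized rats. Gastric hypersecretion driven by continuous iv histamine infusion at 1.5 mg/kg per hour. Compound given iv. ID50 read from a plot of response, as percent of control, against log dose.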

[2] = test system: Mus musculus; assay: Compound was evaluated for diarrheal effect in mice (po administration); assay type: functional
Summary of the method: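 Mice fasted 24 h, then given logarithmically graded oral doses of 100–4000 μg/kg. Animals caged singly on blotting paper for 1 h, and stool dampness spots scored on a 0–4 scale. ED50 calculated by the Miller–Tainter method.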

[3] = test system: Rattus norvegicus; assay: Compound was evaluated for antisecretion activity using stomach perfusion test in the anesthetized rat (iv administration) in experiment 2; assay type: functional; details: read-out: ID50 (the source's name); summary of the method: as §1
[4] = test system: Cricetinae gen. sp.; assay: Antifertility activity was determined in hamsters (two to six dose levels, 6-18 animals per group) treated subcutaneously (sc) from day 4 to day 6 of gestation; assay type: functional, Mesocricetus auratus
Summary of the method: (§2)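 Syrian Golden hamsters dosed sc on three consecutive days, gestation days 4 to 6. Two to six dose levels, 6–18 animals per group. Animals killed on day 10 of gestation, and implantation sites and live fetuses counted.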

[5] = test system: Rattus norvegicus; assay: Compound was evaluated for antisecretion activity using stomach perfusion test in the anesthetized rat (iv administration); assay type: functional; details: read-out: ID50 (the source's name)
[6] = Ratio of ED50 for diarrhea to ID50 (antisecretory activity); assay type: functional
[7] = test system: Cricetinae gen. sp.; assay: (§3) Antifertility activity was determined in hamsters (two to six dose levels, 6-18 animals per group) treated subcutaneously (sc) from day 4 to day 6 of gestation.; assay type: functional, Mesocricetus auratus; summary of the method: as §2
[8] = test system: Rattus norvegicus; assay: Compound was evaluated for antisecretion activity using stomach perfusion test in the anesthetized rat (ig administration); assay type: functional; details: for ED50: Rattus norvegicus, Stomach, po, read-out: ID50 (the source's name)
[9] = test system: Rattus norvegicus; assay: Compound was evaluated for antisecretion activity using stomach perfusion test in the anesthetized rat (iv administration); At the dose of 500 ug/kg, some animals died; assay type: functional; details: read-out: ID50 (the source's name)
[10] = test system: Cricetinae gen. sp.; assay: as §3; assay type: functional, Cricetulus griseus; summary of the method: as §2
[11] = Mus musculus, po, read-out: ED50

SMILES	ED50 [4] [mg/kg]	ED50 [2, 11] [mg/kg]	ED50 [5] [mg/kg]	ED50 [7] [mg/kg]	other results
CCCC[C@](C)(OC)[C@@H](O)/C=C/C1[C@H](O)CC(=O)[C@@H]1CCCCCCC(=O)OC (stereo in doubt; form 2)					ED50 [1]: 0.1 mg/kg; ED50 [2]: 0.774 mg/kg; ED50 [3]: 0.3 mg/kg
CCCC[C@@](C)(OC)[C@H](O)/C=C/C1[C@H](O)CC(=O)[C@@H]1C/C=C\CCCC(=O)OC (some centres not stated)	> 1	0.757	0.0072		Ratio [6]: 105
CCCC[C@@H](OC)[C@H](O)/C=C/C1[C@H](O)CC(=O)[C@@H]1C/C=C\CCCC(=O)O (some centres not stated)			> 0.05		
CCCC[C@@](C)(OC)[C@@H](O)/C=C/C1[C@H](O)CC(=O)[C@@H]1C/C=C\CCCC(=O)OC (some centres not stated)	> 1				
CCCC[C@](C)(OC)[C@@H](O)/C=C/C1[C@H](O)CC(=O)[C@@H]1CCCCCCC(=O)OC (stereo in doubt; form 1)	> 2.5		> 3		ED50 [2]: >4 mg/kg
CCCC[C@](C)(OC)[C@H](O)/C=C/C1[C@H](O)C[C@H](O)[C@@H]1C/C=C\CCCC(=O)OC (some centres not stated)		1.81	> 2	1.5	
CCCC[C@@](C)(OC)[C@@H](O)/C=C/C1[C@H](O)C[C@H](O)[C@@H]1C/C=C\CCCC(=O)OC (some centres not stated)		> 4	> 2	> 4	
CCCC[C@@](C)(OC)[C@@H](O)/C=C/C1[C@H](O)CC(=O)[C@@H]1CCCCCCC(=O)OC (some centres not stated)	> 2.5	> 4	> 1		
CCCC[C@@](C)(OC)[C@H](O)/C=C/C1[C@H](O)CC(=O)[C@@H]1CCCCCCC(=O)OC (some centres not stated)	> 2.5	1.35	0.0045		ID50 [8]: 0.015 mg/kg; ED50 [8]: 0.015 mg/kg; Ratio [6]: 300
CCCCC[C@H](O)/C=C/[C@H]1[C@H](O)CC(=O)[C@@H]1CCCCCCC(=O)O [ALPROSTADIL]		1.02	0.0285	1.8	Ratio [6]: 36
CCCCC[C@H](O)/C=C/[C@@H]1[C@@H](C/C=C\CCCC(=O)O)[C@@H](O)C[C@H]1O [DINOPROST]		0.57			ED50 [9]: > 0.3 mg/kg; ED50 [10]: 0.06 mg/kg
CCCC[C@](C)(OC)[C@H](O)/C=C/C1[C@H](O)CC(=O)[C@@H]1C/C=C\CCCC(=O)OC (some centres not stated)	> 1	0.479	0.5		
CCCCC(OC)[C@H](O)/C=C/C1[C@H](O)CC(=O)[C@@H]1CCCCCCC(=O)O (some centres not stated)					ED50 [8]: > 0.1 mg/kg
CCCC[C@](C)(OC)[C@@H](O)/C=C/C1[C@H](O)C[C@H](O)[C@@H]1C/C=C\CCCC(=O)OC (some centres not stated)		> 4	> 4	> 4	
CCCC[C@](C)(OC)[C@@H](O)/C=C/C1[C@H](O)CC(=O)[C@@H]1C/C=C\CCCC(=O)OC (some centres not stated)	> 1	0.912	1.5		
CCCCC[C@H](O)/C=C/[C@H]1[C@H](O)CC(=O)[C@@H]1C/C=C\CCCC(=O)O [DINOPROSTONE]		1.5	0.026	0.7	ED50 [8]: > 0.1 mg/kg; Ratio [6]: 58
CCCC[C@@](C)(OC)[C@H](O)/C=C/C1[C@H](O)C[C@H](O)[C@@H]1C/C=C\CCCC(=O)OC (some centres not stated)		0.888	1.5	0.6	
